Reference: ChEMBL document CHEMBL1671716, “Antimicrobial susceptibility patterns for recent clinical isolates of anaerobic bacteria in South Korea” (2010)
Values after ≈ are worked out from the molar mass of the structure shown.

How the values were obtained:
Bacteroides caccae [1] = test: Antimicrobial activity against Bacteroides caccae assessed as percent resistant isolates after 48 hrs by agar dilution method; assay type: functional
In short: (§1)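 CLSI agar dilution on recent Korean clinical anaerobe isolates. Inoculum 10^5 CFU per spot by replicator. Plates incubated in an anaerobic chamber at 37°C for 48 h. For piperacillin plus tazobactam, tazobactam was held constant at 4 μg/ml. Resistance and susceptibility rates derived from MICs.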

Finegoldia magna [2] = test: Antimicrobial activity against Finegoldia magna after 48 hrs by agar dilution method; assay type: functional
In short: (§2)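 CLSI agar dilution (M11-A7); inoculum 10^5 CFU applied by replicator; plates incubated anaerobically 48 h at 37°C. For piperacillin-tazobactam, tazobactam held constant at 4 μg/ml.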

Bacteroides ovatus [3] = test: Antimicrobial activity against Bacteroides ovatus assessed as percent susceptible isolates after 48 hrs by agar dilution method; assay type: functional
[4] = test system: Parabacteroides distasonis; test: Antimicrobial activity against Bacteroides distasonis after 48 hrs by agar dilution method; assay type: functional
In short: (§3)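 MICs on clinical anaerobe isolates by the CLSI agar dilution method. Inoculum of 10^5 CFU applied with a Steers replicator. Plates incubated 48 h at 37°C in an anaerobic chamber.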

Schaalia odontolytica [5] = test: Antimicrobial activity against Actinomyces odontolyticus assessed as percent susceptible isolates after 48 hrs by agar dilution method; assay type: functional
Bacteroides caccae [6] = test: Antimicrobial activity against Bacteroides caccae assessed as percent susceptible isolates after 48 hrs by agar dilution method; assay type: functional
Eggerthella lenta [7] = test: Antimicrobial activity against Eubacterium lentum assessed as percent resistant isolates after 48 hrs by agar dilution method; assay type: functional; in short: as §1
[8] = test system: Bifidobacterium adolescentis; test: Antimicrobial activity against Bifidobacterium adolescentis assessed as percent resistant isolates after 48 hrs by agar dilution method; assay type: functional; in short: as §1
Actinomyces israelii [9] = test: Antimicrobial activity against Actinomyces israelii after 48 hrs by agar dilution method; assay type: functional; in short: as §3
Finegoldia magna [10] = test: Antimicrobial activity against Finegoldia magna assessed as percent resistant isolates after 48 hrs by agar dilution method; assay type: functional; in short: as §1
Anaerococcus prevotii [11] = test: Antimicrobial activity against Anaerococcus prevotii after 48 hrs by agar dilution method; assay type: functional; in short: as §3
Schaalia meyeri = test: Antimicrobial activity against Actinomyces meyeri after 48 hrs by agar dilution method; assay type: functional; in short: as §3
[12] = test system: Peptostreptococcus anaerobius; test: Antimicrobial activity against Peptostreptococcus anaerobius assessed as percent susceptible isolates after 48 hrs by agar dilution method; assay type: functional; in short: as §1
[13] = test system: Peptostreptococcus anaerobius; test: Antimicrobial activity against Peptostreptococcus anaerobius after 48 hrs by agar dilution method; assay type: functional; in short: as §2
Eubacterium sp. [14] = test: Antimicrobial activity against Eubacterium sp. assessed as percent susceptible isolates after 48 hrs by agar dilution method; assay type: functional; in short: as §2
Bifidobacterium sp. [15] = test: Antimicrobial activity against Bifidobacterium sp. assessed as percent resistant isolates after 48 hrs by agar dilution method; assay type: functional; in short: as §1
Anaerococcus prevotii [16] = test: Antimicrobial activity against Anaerococcus prevotii assessed as percent susceptible isolates after 48 hrs by agar dilution method; assay type: functional
Anaerococcus prevotii [17] = test: Antimicrobial activity against Anaerococcus prevotii assessed as percent resistant isolates after 48 hrs by agar dilution method; assay type: functional; in short: as §1
[18] = test system: Bifidobacterium adolescentis; test: Antimicrobial activity against Bifidobacterium adolescentis after 48 hrs by agar dilution method; assay type: functional; in short: as §3
Phocaeicola vulgatus [19] = test: Antimicrobial activity against Bacteroides vulgatus assessed as percent resistant isolates after 48 hrs by agar dilution method; assay type: functional; in short: as §1
Prevotella buccae = test: Antimicrobial activity against Prevotella buccae assessed as percent susceptible isolates after 48 hrs by agar dilution method; assay type: functional, Segatella buccae; in short: as §2
Bacteroides ovatus [20] = test: Antimicrobial activity against Bacteroides ovatus after 48 hrs by agar dilution method; assay type: functional; in short: as §3
Eubacterium sp. [21] = test: Antimicrobial activity against Eubacterium sp. assessed as percent resistant isolates after 48 hrs by agar dilution method; assay type: functional; in short: as §1
[22] = test system: Peptoniphilus asaccharolyticus; test: Antimicrobial activity against Peptoniphilus asaccharolyticus assessed as percent resistant isolates after 48 hrs by agar dilution method; assay type: functional; in short: as §1
Bifidobacterium sp. [23] = test: Antimicrobial activity against Bifidobacterium sp. after 48 hrs by agar dilution method; assay type: functional; in short: as §3
Eubacterium sp. [24] = test: Antimicrobial activity against Eubacterium sp. after 48 hrs by agar dilution method; assay type: functional; in short: as §2
Schaalia odontolytica [25] = test: Antimicrobial activity against Actinomyces odontolyticus assessed as percent resistant isolates after 48 hrs by agar dilution method; assay type: functional; in short: as §1
Prevotella bivia = test: Antimicrobial activity against Prevotella bivia assessed as percent resistant isolates after 48 hrs by agar dilution method; assay type: functional; in short: as §1
Actinomyces israelii [26] = test: Antimicrobial activity against Actinomyces israelii assessed as percent susceptible isolates after 48 hrs by agar dilution method; assay type: functional
Phocaeicola vulgatus [27] = test: Antimicrobial activity against Bacteroides vulgatus assessed as percent susceptible isolates after 48 hrs by agar dilution method; assay type: functional
Bacteroides fragilis [28] = test: Antimicrobial activity against Bacteroides fragilis assessed as percent susceptible isolates after 48 hrs by agar dilution method; assay type: functional
Bacteroides fragilis [29] = test: Antimicrobial activity against Bacteroides fragilis assessed as percent resistant isolates after 48 hrs by agar dilution method; assay type: functional; in short: as §1
Eggerthella lenta [30] = test: Antimicrobial activity against Eubacterium lentum assessed as percent susceptible isolates after 48 hrs by agar dilution method; assay type: functional; in short: as §2
[31] = test system: Peptoniphilus asaccharolyticus; test: Antimicrobial activity against Peptoniphilus asaccharolyticus assessed as percent susceptible isolates after 48 hrs by agar dilution method; assay type: functional; in short: as §2
Prevotella intermedia = test: Antimicrobial activity against Prevotella intermedia after 48 hrs by agar dilution method; assay type: functional; in short: as §2
Bacteroides ovatus [32] = test: Antimicrobial activity against Bacteroides ovatus assessed as percent resistant isolates after 48 hrs by agar dilution method; assay type: functional; in short: as §1
Hoylesella oralis = test: Antimicrobial activity against Prevotella oralis assessed as percent susceptible isolates after 48 hrs by agar dilution method; assay type: functional
In short: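 CLSI agar dilution MIC testing of clinical isolates. 10^5 CFU spotted by replicator, plates incubated 48 h at 37°C in an anaerobic chamber. Susceptibility rates derived from the MICs.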

Parvimonas micra = test: Antimicrobial activity against Peptostreptococcus micros assessed as percent susceptible isolates after 48 hrs by agar dilution method; assay type: functional; in short: as §1
Actinomyces naeslundii = test: Antimicrobial activity against Actinomyces naeslundii after 48 hrs by agar dilution method; assay type: functional; in short: as §3

COc1c(N2C[C@@H]3CCCN[C@@H]3C2)c(F)cc2c(=O)c(C(=O)O)cn(C3CC3)c12 [MOXIFLOXACIN]
Activity (Bacteroides caccae [1]): 18%
MIC50 (Finegoldia magna [2]): 0.5 µg/mL (≈ 1.25 µM)
MIC90 (Finegoldia magna [2]): 8 µg/mL (≈ 19.9 µM)
Activity (Bacteroides ovatus [3]): 72%
MIC50 [4]: 2 µg/mL (≈ 4.98 µM)
MIC90 [4]: 16 µg/mL (≈ 39.9 µM)
Activity (Schaalia odontolytica [5]): 92%
Activity (Bacteroides caccae [6]): 72%
Activity (Eggerthella lenta [7]): 0%
Activity [8]: 15%
MIC50 (Actinomyces israelii [9]): 1 µg/mL (≈ 2.49 µM)
MIC90 (Actinomyces israelii [9]): 2 µg/mL (≈ 4.98 µM)
Activity (Finegoldia magna [10]): 27%
MIC50 (Anaerococcus prevotii [11]): 0.25 µg/mL (≈ 0.623 µM)
MIC90 (Anaerococcus prevotii [11]): 8 µg/mL (≈ 19.9 µM)
MIC50 (Schaalia meyeri): 1 µg/mL (≈ 2.49 µM)
MIC90 (Schaalia meyeri): 2 µg/mL (≈ 4.98 µM)
Activity [12]: 92%
MIC50 [13]: 0.125 µg/mL (≈ 0.311 µM)
MIC90 [13]: 0.25 µg/mL (≈ 0.623 µM)
Activity (Eubacterium sp. [14]): 92%
Activity (Bifidobacterium sp. [15]): 0%
Activity (Anaerococcus prevotii [16]): 87%
Activity (Anaerococcus prevotii [17]): 13%
MIC50 [18]: 1 µg/mL (≈ 2.49 µM)
MIC90 [18]: 2 µg/mL (≈ 4.98 µM)
Activity (Phocaeicola vulgatus [19]): 18%
Activity (Prevotella buccae): 56%
MIC50 (Bacteroides ovatus [20]): 2 µg/mL (≈ 4.98 µM)
MIC90 (Bacteroides ovatus [20]): 16 µg/mL (≈ 39.9 µM)
Activity (Eubacterium sp. [21]): 0%
Activity [22]: 0%
MIC50 (Bifidobacterium sp. [23]): 1 µg/mL (≈ 2.49 µM)
MIC90 (Bifidobacterium sp. [23]): 2 µg/mL (≈ 4.98 µM)
MIC50 (Eubacterium sp. [24]): 1 µg/mL (≈ 2.49 µM)
MIC90 (Eubacterium sp. [24]): 2 µg/mL (≈ 4.98 µM)
Activity (Schaalia odontolytica [25]): 0%
Activity (Prevotella bivia): 11%
Activity (Actinomyces israelii [26]): 92%
Activity (Phocaeicola vulgatus [27]): 72%
Activity (Bacteroides fragilis [28]): 84%
Activity (Bacteroides fragilis [29]): 11%
Activity (Eggerthella lenta [30]): 92%
Activity [31]: 100%
MIC (Prevotella intermedia): 0.5 µg/mL (≈ 1.25 µM)
MIC50 (Prevotella intermedia): 0.5 µg/mL (≈ 1.25 µM)
MIC90 (Prevotella intermedia): 0.5 µg/mL (≈ 1.25 µM)
Activity (Bacteroides ovatus [32]): 18%
Activity (Hoylesella oralis): 56%
Activity (Parvimonas micra): 8%
MIC50 (Actinomyces naeslundii): 1 µg/mL (≈ 2.49 µM)
MIC90 (Actinomyces naeslundii): 2 µg/mL (≈ 4.98 µM)
